Test results from ChEMBL document CHEMBL1157074, “Hyaluronidase inhibitors from "Cimicifugae Rhizoma" (a mixture of the rhizomes of Cimicifuga dahurica and C. heracleifolia)” (J Nat Prod, 2010).

Test: Inhibition of bovine testis hyaluronidase type 4 after 20 mins by modified Morgan-Elson method
Parameters: species or system Bos taurus
Procedure, shortened: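 Bovine testis hyaluronidase (Type IV-S, 400 NF units/mL stock) preincubated with sample in 0.1 mol/L acetate buffer pH 3.5, 20 min, 37 °C. Activated with 2.5 mmol/L CaCl2 for 20 min, then rooster-comb potassium hyaluronate (0.4 mg/mL stock) added for 40 min. Stopped with NaOH, boiled with boric acid, p-dimethylaminobenzaldehyde colour read at 585 nm. Percent inhibition corrected against blanks.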

Row | Compound | IC50 [µM]
1 | COc1cc(/C=C/C(=O)O[C@H](C(=O)O)[C@](O)(Cc2ccc(O)c(O)c2)C(=O)O)ccc1O [CIMICIFUGIC ACID A] | 112
2 | COc1ccc(/C=C/C(=O)O[C@H](C(=O)O)[C@](O)(Cc2ccc(O)c(O)c2)C(=O)O)cc1O [CIMICIFUGIC ACID B] | 82
3 | O=C(/C=C/c1ccc(O)cc1)O[C@H](C(=O)O)[C@](O)(Cc1ccc(O)c(O)c1)C(=O)O [CIMICIFUGIC ACID C] | 251
4 | O=C(/C=C/c1ccc(O)c(O)c1)O[C@H](C(=O)O)[C@](O)(Cc1ccc(O)cc1)C(=O)O [CIMICIFUGIC ACID D] | 153
5 | COc1cc(/C=C/C(=O)O[C@H](C(=O)O)[C@](O)(Cc2ccc(O)cc2)C(=O)O)ccc1O [CIMICIFUGIC ACID E] | 120
6 | COc1ccc(/C=C/C(=O)O[C@H](C(=O)O)[C@](O)(Cc2ccc(O)cc2)C(=O)O)cc1O [CIMICIFUGIC ACID F] | 92
7 | COc1ccc(/C=C/C(=O)O[C@H](C(=O)O)[C@](O)(Cc2ccc(O)c(O)c2)C(=O)O)cc1OC [CIMICIFUGIC ACID G] | 138
8 | O=C(O[C@H](C(=O)O)[C@](O)(Cc1ccc(O)c(O)c1)C(=O)O)c1ccc(O)cc1 [CIMICIFUGIC ACID H] | 525
9 | COc1cc(/C=C/C(=O)O[C@H](C(=O)O)[C@](O)(Cc2ccc(O)c(O)c2)C(=O)O)cc(OC)c1O [CIMICIFUGIC ACID I] | 143
10 | COc1cc(/C=C/C(=O)O[C@H](C(=O)O)[C@](O)(Cc2ccc(O)cc2)C(=O)O)cc(OC)c1O [CIMICIFUGIC ACID J] | 193
11 | O=C(/C=C/c1ccc(O)c(O)c1)O[C@H](C(=O)O)[C@](O)(Cc1ccc(O)c(O)c1)C(=O)O [FUKINOLIC ACID] | 144
12 | O=C(/C=C/c1ccc(O)c(O)c1)O[C@H](Cc1ccc(O)c(O)c1)C(=O)O [ROSMARINIC ACID] | 545
13 | COc1cc(/C=C/C(=O)O[C@H](C(=O)O)[C@](O)(Cc2ccc(O)c(O)c2)C(=O)O)ccc1O[C@@H]1O[C@H](CO)[C@H](O)[C@H](O)[C@H]1O [SHOMASIDE A] | 573
14 | COc1cc(/C=C/C(=O)O[C@H](C(=O)O)[C@](O)(Cc2ccc(O)cc2)C(=O)O)ccc1O[C@@H]1O[C@H](CO)[C@H](O)[C@H](O)[C@H]1O [SHOMASIDE B] | 430
15 | COc1cc(/C=C/C(=O)O[C@H](C(=O)O)[C@](O)(Cc2ccc(O)cc2)C(=O)O)ccc1O[C@@H]1O[C@H](CO)[C@@H](O)[C@H](O)[C@H]1O [SHOMASIDE C] | 663
16 | COC(=O)C(O)C(Cc1ccc(O)cc1)(OC(=O)/C=C/c1ccc(O[C@@H]2O[C@H](CO)[C@@H](O)[C@H](O)[C@H]2O)c(OC)c1)C(=O)O (some centres not stated) [SHOMASIDE D] | > 658
17 | COc1cc(OC(=O)/C=C/c2ccc(O[C@@H]3O[C@H](CO)[C@H](O)[C@H](O)[C@H]3O)c(OC)c2)ccc1CCO [SHOMASIDE E] | > 790
